NPY Y2 blocker: NPY-Y2 receptor antagonists, primary screen, cell-based. Neuropeptide Y receptor type 2 (Homo sapiens), P49146. inhibition, % at 2.7 µM. actives 0.99% (n = 140,000). NPY-Y2 expressing cells, antagonist mode;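 further: 0% = vehicle with agonist challenge and 100% = reference antagonist with challenge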
NPY-Y1 PAM-ag: NPY-Y1 receptor potentiators or agonists, primary screen, cell-based | Neuropeptide Y receptor type 1 (Homo sapiens), P25929 | NPY-Y1 expressing cells, potentiator/agonist activation | activation, % at 3.6 µM | actives 0.37% (n = 220,000); in the data active means activation above about 33%, passing the limit was not always enough;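 further: cells stimulated with NPY at EC10 then isoproterenol at EC100; 0% = low agonist plus stimulus and 100% = saturating agonist plus stimulus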
Target sequence (P25929 whole entry, looked up): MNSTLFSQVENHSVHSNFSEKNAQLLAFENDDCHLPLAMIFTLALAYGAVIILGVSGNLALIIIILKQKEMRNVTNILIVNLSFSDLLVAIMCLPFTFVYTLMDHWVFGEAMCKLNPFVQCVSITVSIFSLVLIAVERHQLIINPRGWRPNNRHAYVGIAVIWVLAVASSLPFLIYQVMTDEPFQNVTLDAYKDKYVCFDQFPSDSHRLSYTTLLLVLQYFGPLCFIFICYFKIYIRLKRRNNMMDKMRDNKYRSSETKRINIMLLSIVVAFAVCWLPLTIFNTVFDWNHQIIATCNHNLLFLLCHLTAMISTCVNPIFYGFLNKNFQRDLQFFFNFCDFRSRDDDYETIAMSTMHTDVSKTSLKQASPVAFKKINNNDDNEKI
NPY-Y2 PAM-ag: NPY-Y2 potentiators or agonists, primary screen, cell-based; Neuropeptide Y receptor type 2 (Homo sapiens), P49146; actives 0.45% (n = 220,000); activation, % at 3.6 µM; AID 1359, 2008; cells expressing NPY-Y2, potentiator/agonist read-out; in the data active means activation above about 27%;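 further: cells stimulated with NPY near EC25 plus isoproterenol at EC100; 0% = vehicle plus submaximal agonist and 100% = vehicle plus saturating agonist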
KCC2 mod: KCC2 cotransporter modulators, thallium flux, primary screen, cell-based, HEK293 KCC2, FluoZin-2 fluorescence, MLSMR. Solute carrier family 12 member 5 (Homo sapiens), Q9H2X9. KCC2 cells, thallium flux FluoZin-2 fluorescence. B-score of Tl+ flux slope (higher = more flux/activation; lower = inhibition) at 10 µM. actives 2.2% (n = 190,000);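 active means thallium flux slope and its plate-corrected score both differing from the plate sample mean at a set confidence after two filtering rounds, in either direction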;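 further: slope of fluorescence scaled to starting intensity during 10 to 20 s after thallium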
Furin inh: human furin inhibitors, primary screen, biochemical, fluorescence intensity; actives 0.061% (n = 220,000); P09958; AID 463115, 2010; purified furin, fluorogenic substrate cleavage; inhibition, % at 20 µM or 30 µM; in the data active means inhibition above about 25%
NPY-Y1 antag: NPY-Y1 receptor antagonists, primary screen, cell-based. Neuropeptide Y receptor type 1 (Homo sapiens), P25929. HEK293-CNG Y1 cells, membrane potential fluorescence; NPY at EC95, then isoproterenol. inhibition, % at 3.6 µM. actives 1% (n = 200,000);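 active means inhibition above the campaign mean inhibition of all tested compounds plus 3 SD, cut at about 20% in these data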;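 further: 0% = DMSO wells given NPY plus isoproterenol and 100% = isoproterenol alone without NPY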
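Assay system: HEK293 Y1/CNG channel cell line; Doses: single compound dose of 3.6 µM, 0.4% DMSO; Timing: dye 3 h, compound 60 min room temperature, stimulation 45 min; Technique: Membrane-potential fluorescent dye readout; Measure: % inhibition of NPY effect.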
NPY-Y1 ant conf: NPY-Y1 receptor antagonists, retest of hits, confirmation, HEK293-CNG cells, membrane potential fluorescence, triplicate; shares compounds with NPY-Y1 antag; cAMP; NPY challenge against isoproterenol-raised cAMP; inhibition, % at 3.6 µM; actives 21% (n = 1,200); in the data active means inhibition above about 20%;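 further: 0% = vehicle with agonist plus stimulus and 100% = stimulus alone without agonist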
NPY2 antag ctr: NPY-Y2 receptor antagonists, selectivity check, confirmation, counter-screen for NPY-Y1 antagonist project, HEK293-CNG cells, membrane potential fluorescence, triplicate; shares compounds with NPY-Y1 antag; actives 28% (n = 1,200); inhibition, % at 3.6 µM; antagonism; cells given NPY, then isoproterenol;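 further: 0% = DMSO with agonist challenge and 100% = reference antagonist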
The depositor's hits bear a star; nt = not tested or not shown. An excerpt weighted towards active compounds, which were near 3.7% of everything screened. Unless noted, no stated cut-off is given here; in the data, active means inhibition above about 17%; inactive means the rest.

SMILES | NPY Y2 blocker | NPY-Y1 PAM-ag | NPY-Y2 PAM-ag | KCC2 mod | Furin inh | NPY-Y1 antag | NPY-Y1 ant conf | NPY2 antag ctr
CCn1nnc(-c2ccccc2NC(=O)c2ccc(-n3cnnn3)cc2)n1 | 6 | 12 | -6 | 1.5 | 11 | 23* | 14 | 6
CC(C)CCOC(=O)C1C(c2ccccc2)C(C(=O)O)C1c1ccccc1 (configuration not stated) | 5 | 1 | -14 | nt | -14 | 3 | nt | nt
O=C1CC(=O)N2N=C(c3ccc([N+](=O)[O-])cc3)SC2=N1 | 4 | 9 | 6 | 0.55 | -15 | -4 | nt | nt
COc1cc(/C=C/C(=O)NC(C)CCc2ccccc2)cc(OC)c1OC (configuration not stated) | 5 | -18 | -9 | 0.17 | -4 | 22* | 6 | 10
O=C(OCC(=O)N1CCc2ccccc21)c1nc(Cl)ccc1Cl | nt | -3 | 2 | -2 | -18 | -1 | nt | nt
Cc1ccc(NC(=O)OCc2cn(-c3ccc(Cl)cc3)nn2)cc1 | 15 | -21 | -7 | -0.35 | -20 | 29* | 18 | 18*
CC(C)(C)OC(=O)N1CCC[C@H]1C(=O)N/N=C/c1cccc2nccnc12 | nt | 7 | 16 | 0.79 | -7 | nt | nt | nt
Cc1cc(C(=O)Cn2nc(C(=O)O)c3ccccc3c2=O)c(C)n1-c1ccc(F)cc1 | 13 | -39 | -23 | -1.2 | -12 | 22* | 14 | 12
CCOC(=O)C1(CCc2ccccc2)CCN(Cc2c(O)cccc2OC)CC1 | nt | -33 | -11 | 0.039 | -26 | 33* | 27* | 25*
O=C(CN1C(=O)C2CC=CCC2C1=O)Nc1nnc(SCc2ccc(Cl)cc2)s1 (configuration not stated) | 15 | -25 | -14 | -1.7 | -31 | 24* | 9 | 10
COc1ccc(/C=C(\C#N)C(=O)OCC(=O)Nc2ccc(C(C)(C)C)cc2)cc1 | 2 | 7 | -5 | 0.43 | 3 | -3 | nt | nt
CCN(CC)S(=O)(=O)c1ccc(C)c(NS(=O)(=O)c2cc(/C=C/C(=O)O)cc(OC)c2OC)c1 | nt | -9 | -15 | 0.00037 | -21 | 0 | nt | nt
NC(=O)NC(=O)COC(=O)CCSc1ccccc1 | nt | -19 | -7 | -0.61 | -15 | 0 | nt | nt
CCOc1ccccc1-c1nc(C(N)=O)c2[nH]c(=O)n(-c3cccc(C)c3)c2n1 | 17 | 4 | -5 | nt | -4 | 24* | 13 | 6
Cc1ccc(COC(=O)c2nn(-c3ccccc3)nc2N)cc1 | nt | -57 | -36 | nt | -19 | 29* | 23* | 15
O=C(/C=C/c1ccccc1)NCCSCc1ccc(Cl)cc1 | 13 | -43 | -35 | -0.06 | -7 | 21* | 6 | 10
CCN1CCc2c(C#N)c(NCc3ccccc3)nc(N(CC)CC)c2C1 | 13 | -38 | -21 | -0.23 | 9 | 34* | 11 | 28*
Cc1ccc(Nc2nnc(SCC(=O)Nc3cccc(S(=O)(=O)NC4=NCCCCC4)c3)s2)cc1 | -3 | 13 | 4 | -3.6 | -9 | -5 | nt | nt
O=C(CNS(=O)(=O)c1ccccc1)NCC(=O)OCc1ccc(C(=O)c2ccccc2)cc1 | 0 | -13 | -1 | -0.81 | -20 | -1 | nt | nt
CCN(CC)CCn1c(=N)n(CC(O)COc2cccc(C)c2)c2ccccc21 (configuration not stated) | nt | -48 | -28 | 0.76 | -25 | 55* | 44* | 41*
CC(C)C(=O)Nc1ccc(NC(=S)NC(=O)c2cc3ccccc3o2)cc1 | nt | 4 | -2 | 0.53 | -8 | -3 | nt | nt
CCOC(=O)c1c(-c2cccs2)csc1NC(C)=O | 8 | -29 | -16 | -1.3 | -8 | 8 | nt | nt
COc1ccc(/C=C/C(=O)c2ccc(NC(=O)c3cccs3)cc2)cc1OC | 1 | 10 | 1 | nt | -12 | 0 | nt | nt
COc1ccc(CC(=O)N2CCN(c3ccccn3)CC2)cc1 | 1 | -2 | -6 | 1.2 | -14 | -3 | nt | nt
COc1cccc(CN(C(=O)Cc2c[nH]c3ccccc23)C(C(=O)NC2CCCCC2)c2ccc(C)o2)c1 (configuration not stated) | 16 | -20 | -1 | 0.032 | -17 | 23* | 13 | 14
SMILES | NPY Y2 blocker | NPY-Y1 PAM-ag | NPY-Y2 PAM-ag | KCC2 mod | Furin inh | NPY-Y1 antag | NPY-Y1 ant conf | NPY2 antag ctr
CCOC(=O)C1(CC2CCCCO2)CCN(Cc2c(C)cc(C)cc2-n2cccn2)CC1 (configuration not stated) | nt | -15 | -10 | nt | -25 | 24* | 9 | 8
Cc1ccc(-n2c(SCC(=O)NC3CCS(=O)(=O)C3)nc3ccccc3c2=O)cc1 (configuration not stated) | nt | 1 | -6 | -0.57 | -23 | -1 | nt | nt
CSc1nnc(C)c(/C=C/Nc2ccc(F)cc2)n1 | -1 | -11 | 6 | -1.3 | -14 | -1 | nt | nt
CN1CCC(OC(=O)c2ccccc2Cl)CC1 | nt | 18 | -10 | 0.65 | -20 | 1 | nt | nt
O=C(O)CSc1nc(-c2ccccc2)nc2c1oc1ccccc12 | 9 | 10 | -13 | 0.81 | -2 | 23* | 5 | 7
N#Cc1nc(COc2ccc(Br)cc2)oc1NCCCn1ccnc1 | 7 | -14 | -21 | -1.5 | -5 | 26* | 6 | 8
CCN(CC)CCNCc1cc(Cl)ccc1OCc1ccccc1F | nt | -22 | 4 | 0.068 | -24 | 24* | 12 | 14
CC(C)(C)SCCNC(=O)/C=C/c1ccc([N+](=O)[O-])cc1 | 2 | 5 | -5 | -0.13 | -6 | -3 | nt | nt
Cc1ccc(N2C(=O)c3ccc(C(=O)N4CCN(Cc5ccccc5)CC4)cc3C2=O)cc1 | nt | 13 | 0 | -0.024 | -19 | nt | nt | nt
CCCCNc1nc2ccccc2n1CC(=O)Nc1c(C)cccc1CC | 10 | -35 | 7 | -0.27 | -21 | 31* | 20 | 14
NNC(=O)c1sccc1OCc1ccc(Cl)cc1Cl | nt | -61 | -33 | -1.1 | -2 | 1 | nt | nt
CCCCCCCn1c2c(c(=N)c3ccccc31)CCC2 | nt | -90 | -37 | -0.45 | -11 | 66* | 60* | 62*
CCCOc1ccc(C(=O)NCCC(=O)NCCCC(=O)O)cc1 | nt | 6 | 2 | 0.056 | -21 | nt | nt | nt

High-throughput results deposited in PubChem by several laboratories.
